Data from ChEMBL document CHEMBL2331390, “Telomere shortening and cell senescence induced by perylene derivatives in A549 human lung cancer cells” (Bioorg Med Chem, 2013).
The source made the active and inactive calls. The calls are words filed in the database; no cut-off is given here.

Tests used:
[1] = species: Homo sapiens; assay: Binding affinity to human telomeric 5'-AGATAGTTAGGGTTAGGGTTAGGGTTAGGGTT-3' DNA assessed as induction of intramoleculsr G-quadruplex formation after 10 hrs by PAGE analysis
In short: (§1)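 FAM-labeled G-rich strand (2 µM) and complementary C-rich strand (2 µM) with compound in 10 mM Tris-HCl pH 7.4, 100 mM KCl. Heated to 95 °C for 5 min, slowly cooled to 55 °C, held 10 h, then cooled to 4 °C. Duplex vs G-quadruplex resolved on 16% native PAGE with 50 mM KCl (4 °C, 350 V, 10 h) and fluorescence-imaged.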

[2] = system: A549; assay: Binding affinity to human TERT promoter DNA sequence in human A549 cells assessed as telomere restriction fragment length at 0.4 uM after 6 days by TeloTAGGG-based chemiluminescence assay (reference value: 3.4 kb); assay type: cell-based
In short: (§2)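 Genomic DNA from A549 cells kept long-term with 0.4 or 0.8 μM compound (medium changed every 3 days, replated every 6 days). DNA isolated with DNAzol. 2 µg digested with RsaI/HinfI, run on 0.8% agarose, Southern-blotted, hybridized with DIG-labeled telomeric probe, anti-DIG alkaline phosphatase, chemiluminescence. Mean TRF = Σ(ODi)/Σ(ODi/Li).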

[3] = system: A549; assay: Binding affinity to human TERT promoter DNA sequence in human A549 cells assessed as decrease in TERT mRNA expression at 6 uM after 24 hrs by semi-quantitative PCR analysis relative to control; assay type: cell-based; design: scale not given: the % may be the effect or the level left
In short: (§3)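 A549 cells (3.0×10^5) grown 24 h in RPMI 1640 + 10% FBS at 37 °C, 5% CO2, then exposed to compound for 24 h. Total RNA by Trizol, reverse transcribed, hTERT amplified with specific primers. Semi-quantitative and real-time SYBR Green PCR (45 cycles), standard-curve method, normalized to GAPDH. Three independent experiments.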

[4] = system: A549; assay: Binding affinity to human TERT promoter DNA sequence in human A549 cells assessed as decrease in TERT mRNA expression after 24 hrs by semi-quantitative PCR analysis; assay type: cell-based; in short: as §3
[5] = system: A549; assay: Antiproliferative activity against human A549 cells assessed as decrease in population doubling at 0.8 uM after 78 days relative to control; assay type: functional; design: scale not given: the % may be the effect or the level left
In short: (§4)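 A549 cells (1.5×10^5) seeded in RPMI 1640 + 10% FBS with 0.4 or 0.8 μM perylene or medium only. Medium changed every 3 days. Every 6 days, at confluence, cells were trypsinized, counted by hemocytometer and replated at 1.5×10^5. Population doublings n = (log Pn − log P0)/log 2, cumulated against time. Three independent experiments.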

[6] = Binding affinity to TSG4 primer DNA (unknown origin) assessed as inhibition of telomerase-mediated extension of primer […] by fluorescence-based TRAP assay
In short: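 Cell-free TRAP. Compound preincubated with TSG4 primer in telomerase buffer (20 mM Tris-HCl pH 7.4, 1.5 mM MgCl2, 63 mM KCl, 1 mM EGTA, 200 µM dNTPs) at 37 °C for 2 h. Crude telomerase (50 ng) from telomerase-transfected HEK293T added, 30 °C for 30 min. Compound removed by phenol-chloroform, products ethanol-precipitated, PCR with FAM-tagged primer, 8% native PAGE, phosphoimaging. IC50 ± SD from three experiments.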

[7] = system: A549; assay: Cytotoxicity against human A549 cells assessed as colony formation at 0.4 uM incubated for 30 days followed by subculturing in compound-free medium measured after 14 days by crystal violet staining method relative to control; assay type: functional
In short: (§5)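 A549 cells from the long-term culture (0.4 or 0.8 μM, medium changed every 3 days, replated every 6 days) were collected on the stated day. 2×10^3 cells seeded per 10-cm dish, fed every 4-5 days. Colonies stained with crystal violet after 14 days and counted; expressed as % of control. Controls under 25 colonies excluded. Three independent experiments.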

[8] = system: A549; assay: Binding affinity to human TERT promoter DNA sequence in human A549 cells assessed as telomere restriction fragment length at 0.8 uM after 78 days by TeloTAGGG-based chemiluminescence assay (reference value: 3.4 kb); assay type: cell-based; in short: as §2
[9] = system: A549; assay: Cytotoxicity against human A549 cells assessed as colony formation at 0.8 uM incubated for 30 days followed by subculturing in compound-free medium measured after 14 days by crystal violet staining method relative to control; assay type: functional; in short: as §5
[10] = system: A549; assay: Binding affinity to human TERT promoter DNA sequence in human A549 cells assessed as telomere restriction fragment length at 0.4 uM after 78 days by TeloTAGGG-based chemiluminescence assay (reference value: 3.4 kb); assay type: cell-based; in short: as §2
[11] = system: A549; assay: Binding affinity to human TERT promoter DNA sequence in human A549 cells assessed as telomere restriction fragment length at 0.4 uM after 30 days by TeloTAGGG-based chemiluminescence assay (reference value: 3.3 kb); assay type: cell-based; in short: as §2
[12] = system: A549; assay: Binding affinity to human TERT promoter DNA sequence in human A549 cells assessed as telomere restriction fragment length at 0.8 uM after 30 days by TeloTAGGG-based chemiluminescence assay (reference value: 3.3 kb); assay type: cell-based; in short: as §2
[13] = system: A549; assay: Induction of senescence in human A549 cells assessed as increase in beta-galactosidase activity at 0.4 to 0.8 uM incubated for 78 days followed by subculturing on compound-free medium measured after 48 hrs by fluorescence microscopic analysis; assay type: functional, cell-based
In short: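 A549 cells from the long-term treatment replated and grown 48 h. Fixed in 2% formaldehyde/0.2% glutaraldehyde for 5 min at RT. Stained overnight with 1 mg/ml X-gal in pH 6 citrate/phosphate buffer with 5 mM ferro/ferricyanide, 150 mM NaCl, 2 mM MgCl2. Enlarged blue cells scored by microscopy.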

[14] = system: A549; assay: Binding affinity to human TERT promoter DNA sequence in human A549 cells assessed as inhibition of telomerase-mediated MTS primer extension after 24 hrs by fluorescence-based TRAP assay; assay type: cell-based
In short: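 A549 cells exposed to compound for 24 h, lysed in CHAPS buffer, protein measured by Bradford. 6 µg lysate protein used as telomerase source in fluorescent TRAP with MTS primer (no G-quadruplex motif), with no phenol-chloroform step. FAM-primer PCR, native PAGE, fluorescence quantified. Mean ± SD of three experiments.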

[15] = species: Homo sapiens; assay: Binding affinity to human TERT2 5'-GGGGGCTGGGCCGGGGACCCGGGAGGGGTCGGGACGGGGCGGGG-3' DNA assessed as induction of intermolecular G-quadruplex formation at 8 to 32 uM after 10 hrs by PAGE analysis; in short: as §1
[16] = species: Homo sapiens; assay: Binding affinity to human TERT1 5'-AAGGGGAGGGGCTGGGAGGGCCCGGA-3' DNA assessed as induction of intramoleculsr G-quadruplex formation after 10 hrs by PAGE analysis; in short: as §1
[17] = system: A549; assay: Cytotoxicity against human A549 cells assessed as colony formation at 0.4 uM incubated for 78 days followed by subculturing in compound-free medium measured after 14 days by crystal violet staining method relative to control; assay type: functional; in short: as §5
[18] = system: A549; assay: Cytotoxicity against human A549 cells assessed as reduction in colony formation incubated for 30 days followed by subculturing in compound-free medium measured after 14 days by crystal violet staining method; assay type: functional, cell-based; in short: as §5
[19] = system: A549; assay: Antiproliferative activity against human A549 cells assessed as decrease in cell viability at 0.8 uM after 78 days relative to control; assay type: functional, cell-based; in short: as §4
[20] = system: A549; assay: Cytotoxicity against human A549 cells assessed as colony formation at 0.8 uM incubated for 6 days followed by subculturing in compound-free medium measured after 14 days by crystal violet staining method relative to control; assay type: functional; in short: as §5
[21] = system: A549; assay: Binding affinity to human TERT promoter DNA sequence in human A549 cells assessed as telomere restriction fragment length at 0.8 uM after 6 days by TeloTAGGG-based chemiluminescence assay (reference value: 3.4 kb); assay type: cell-based; in short: as §2
[22] = system: A549; assay: Cytotoxicity against human A549 cells assessed as colony formation at 0.8 uM incubated for 78 days followed by subculturing in compound-free medium measured after 14 days by crystal violet staining method relative to control; assay type: functional; in short: as §5
[23] = system: A549; assay: Cytotoxicity against human A549 cells assessed as colony formation at 0.4 uM incubated for 6 days followed by subculturing in compound-free medium measured after 14 days by crystal violet staining method relative to control; assay type: functional; in short: as §5
[24] = system: A549; assay: Antiproliferative activity against human A549 cells assessed as decrease in population doubling at 0.4 uM after 78 days; assay type: functional, cell-based; in short: as §4

Q: With `O=C1c2ccc3c4ccc5c6c(ccc(c7ccc(c2c37)C(=O)N1CCN1CCCCC1)c64)C(=O)N(CCN1CCCCC1)C5=O` as the compound, how does the Activity [1] read?
A: Its Activity is “Dose-dependent effect”.

Q: And the Activity [2]?
A: The Activity was 3.6 kilobase.

Q: And the Activity [3]?
A: Its Activity is 68%.

Q: And the Activity [4]?
A: Its Activity is “Dose-dependent effect”.

Q: And the Activity [5]?
A: The Activity was 20%.

Q: What about the IC50 [6] of the same compound?
A: The IC50 was 1400 nM.

Q: And the inhibition [6]?
A: The inhibition was “Dose-dependent effect”.

Q: What about the Activity [7] of the same compound?
A: The Activity was 96%.

Q: What about the Activity [8] of the same compound?
A: The Activity was 2.7 kilobase.

Q: What about the Activity [9] of the same compound?
A: The Activity was 89%.

Q: What about the Activity [10] of the same compound?
A: Its Activity is 3 kilobase.

Q: What about the Activity [11] of the same compound?
A: The Activity was 3.3 kilobase.

Q: And the Activity [12]?
A: The Activity was 3.1 kilobase.

Q: What about the Activity [13] of the same compound?
A: Its Activity is “inactive”.

Q: What about the Activity [14] of the same compound?
A: The Activity was “Dose-dependent effect”.

Q: And the Activity [15]?
A: Its Activity is “Active”.

Q: And the Activity [16]?
A: The Activity was “Dose-dependent effect”.

Q: And the Activity [17]?
A: The Activity was 78%.

Q: What about the Activity [18] of the same compound?
A: The Activity was “Dose-dependent effect”.

Q: And the Activity [19]?
A: Its Activity is “inactive”.

Q: And the Activity [20]?
A: The Activity was 93%.

Q: What about the Activity [21] of the same compound?
A: The Activity was 3.5 kilobase.

Q: What about the Activity [22] of the same compound?
A: The Activity was 66%.

Q: What about the Activity [23] of the same compound?
A: The Activity was 95%.

Q: What about the Activity [24] of the same compound?
A: The Activity was “inactive”.
